Data as given in ChEMBL document CHEMBL1124186, “Synthesis and evaluation of tylosin-related macrolides modified at the aldehyde function: a new series of orally effective antibiotics” (1988).
Values after ≈ are worked out from the molar mass of the structure shown.

Columns and labels:
Haemophilus influenzae [1] = assay: In vitro antimicrobial activity against aerobic bacteria Haemophilus influenzae 76; format: functional
Haemophilus influenzae [2] = assay: In vitro antimicrobial activity against aerobic bacteria Haemophilus influenzae MX366,; format: functional
Haemophilus influenzae [3] = assay: In vitro antimicrobial activity against Haemophilus influenzae.; format: functional
Mus musculus [4] = assay: Peripheral plasma levels in mice after oral administration of 50 mg/kg dose for 2 hr; format: functional, organism-based; parameters: dose 50 mg/kg
Method in brief: (§1)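 Mice were given the compound orally and sampled for peripheral plasma at each time point. Plasma was assayed microbiologically against Micrococcus luteus seeded in Antibiotic Medium 1. Inhibition zone sizes were read, and concentrations were calculated from each compound's own standard curve. Each value is the mean of five mice per time point.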

Mus musculus [5] = assay: Peripheral plasma levels in mice after oral administration of 100 mg/kg dose for 4 hr; format: functional, organism-based; parameters: dose 100 mg/kg; method in brief: as §1
Mus musculus [6] = assay: Peripheral plasma levels in mice after oral administration of 50 mg/kg dose for 0.25 hr; format: functional, organism-based; parameters: dose 50 mg/kg; method in brief: as §1
Mus musculus [7] = assay: Peripheral plasma levels in mice after oral administration of 100 mg/kg dose for 0.25 hr; format: functional, organism-based; parameters: dose 100 mg/kg; method in brief: as §1
Mus musculus [8] = assay: Peripheral plasma levels in mice after oral administration of 100 mg/kg dose for 0.5 hr; format: functional, organism-based; parameters: dose 100 mg/kg; method in brief: as §1
Mus musculus [9] = assay: Peripheral plasma levels in mice after oral administration of 100 mg/kg dose for 1 hr; format: functional, organism-based; parameters: dose 100 mg/kg; method in brief: as §1
Mus musculus [10] = assay: Peripheral plasma levels in mice after oral administration of 100 mg/kg dose for 2 hr; format: functional, organism-based; parameters: dose 100 mg/kg; method in brief: as §1
Mus musculus [11] = assay: Peripheral plasma levels in mice after oral administration of 50 mg/kg dose for 1 hr; format: functional, organism-based; parameters: dose 50 mg/kg; method in brief: as §1
Rattus norvegicus [12] = assay: Peripheral plasma levels in rats after oral administration of 100 mg/kg dose for 0.25 hr; format: functional, organism-based; parameters: dose 100 mg/kg
Method in brief: (§2)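 Rats received 100 mg/kg orally and were sampled for peripheral plasma. Concentrations were measured by Micrococcus luteus agar-diffusion microbiological assay in Antibiotic Medium 1, with zone sizes converted using the standard curve for the appropriate compound. Each value is the average of three rats per time point.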

Rattus norvegicus [13] = assay: Peripheral plasma levels in rats after oral administration of 100 mg/kg dose for 0.5 hr; format: functional, organism-based; parameters: dose 100 mg/kg; method in brief: as §2
Rattus norvegicus [14] = assay: Peripheral plasma levels in rats after oral administration of 100 mg/kg dose for 1 hr; format: functional, organism-based; parameters: dose 100 mg/kg; method in brief: as §2
Rattus norvegicus [15] = assay: Peripheral plasma levels in rats after oral administration of 100 mg/kg dose for 2 hr; format: functional, organism-based; parameters: dose 100 mg/kg; method in brief: as §2
Rattus norvegicus [16] = assay: Peripheral plasma levels in rats after oral administration of 100 mg/kg dose for 4 hr; format: functional, organism-based; parameters: dose 100 mg/kg; method in brief: as §2
Streptococcus [17] = assay: In vitro antimicrobial activity against aerobic bacteria Streptococcus B 14; format: functional
Streptococcus [18] = assay: In vitro antimicrobial activity against aerobic bacteria Streptococcus B 8; format: functional
Streptococcus [19] = assay: In vitro antimicrobial activity against aerobic bacteria Streptococcus C 24; format: functional
Streptococcus [20] = assay: In vitro antimicrobial activity against aerobic bacteria Streptococcus D 8043; format: functional
Streptococcus [21] = assay: In vitro antimicrobial activity against aerobic bacteria Streptococcus D 9960; format: functional
Streptococcus [22] = assay: In vitro antimicrobial activity against aerobic bacteria Streptococcus G Kruder; format: functional; details: Streptococcus; read-out: MIC
[23] = system: Staphylococcus epidermidis; assay: In vitro antimicrobial activity against aerobic bacteria Streptococcus epi 270; format: functional
Staphylococcus aureus [24] = assay: In vitro antimicrobial activity against Staphylococcus aureus X1; format: functional
Staphylococcus aureus [25] = assay: In vitro antimicrobial activity against aerobic bacteria Staphylococcus aureus 513E; format: functional
Staphylococcus aureus [26] = assay: In vitro antimicrobial activity against aerobic bacteria Staphylococcus aureus V140,; format: functional
Staphylococcus aureus [27] = assay: In vitro antimicrobial activity against aerobic bacteria Staphylococcus aureus V41; format: functional
Staphylococcus aureus [28] = assay: In vitro antimicrobial activity against aerobic bacteria Staphylococcus aureus X400; format: functional
Streptococcus pyogenes [29] = assay: In vivo effective dose xperimental infections in rodent caused by Streptococcus pyogenes C203 when administered sc; format: functional
Streptococcus pneumoniae = assay: In vitro antimicrobial activity against aerobic bacteria Streptococcus pneumoniae B1-438; format: functional, streptococcus pneum
Streptococcus sanguinis = assay: In vitro antimicrobial activity against aerobic bacteria Streptococcus sanguis MX132; format: functional
[30] = system: Staphylococcus epidermidis; assay: In vitro antimicrobial activity against Staphylococcus epidermidis EPI1; format: functional
[31] = system: Staphylococcus epidermidis; assay: In vitro antimicrobial activity against aerobic bacteria Streptococcus epi 222; format: functional
Enterococcus faecium = assay: In vitro antimicrobial activity against Streptococcus faecium X66; format: functional, streptococcus fae-cium
Streptococcus pyogenes [32] = assay: In vitro antimicrobial activity against Streptococcus pyogenes C203; format: functional
Streptococcus viridans = assay: In vitro antimicrobial activity against aerobic bacteria Streptococcus viridans 9943; format: functional
Streptococcus [33] = assay: In vitro antimicrobial activity against aerobic bacteria Streptococcus B 5; format: functional
Staphylococcus aureus [34] = assay: In vitro antimicrobial activity against aerobic bacteria Staphylococcus aureus V135; format: functional
Mus musculus [35] = assay: Peripheral plasma levels in mice after oral administration of 50 mg/kg dose for 0.5 hr; format: functional, organism-based; parameters: dose 50 mg/kg; method in brief: as §1
Streptococcus [36] = assay: In vitro antimicrobial activity against aerobic bacteria Streptococcus D 2041; format: functional

With `CC[C@H]1OC(=O)C[C@@H](O)[C@H](C)[C@@H](O[C@@H]2O[C@H](C)[C@@H](O[C@H]3C[C@@](C)(O)[C@@H](O)[C@H](C)O3)[C@H](N(C)C)[C@H]2O)[C@@H](CCOc2ccccc2)C[C@@H](C)C(=O)/C=C/C(C)=C/[C@@H]1CO[C@@H]1O[C@H](C)[C@@H](O)[C@@H](OC)[C@H]1OC` the MIC (Haemophilus influenzae [1]) was greater than 128 µg/mL, the MIC (Haemophilus influenzae [2]) was 128 µg/mL (≈ 129 µM) and the MIC (Haemophilus influenzae [3]) was greater than 128 µg/mL. The Concentration (Mus musculus [4]) was 1.2 µg/mL, the Concentration (Mus musculus [5]) was 3.5 µg/mL and the Concentration (Mus musculus [6]) was 1.6 µg/mL. For the same molecule, the Concentration (Mus musculus [7]) was 7.9 µg/mL, the Concentration (Mus musculus [8]) was 7.4 µg/mL and the Concentration (Mus musculus [9]) was 6 µg/mL. The Concentration (Mus musculus [10]) was 4 µg/mL, the Concentration (Mus musculus [11]) was 2.3 µg/mL and the Concentration (Rattus norvegicus [12]) was 0.2 µg/mL. The Concentration (Rattus norvegicus [13]) was 0.6 µg/mL, the Concentration (Rattus norvegicus [14]) was 2 µg/mL and the Concentration (Rattus norvegicus [15]) was 2.7 µg/mL. It also gave a Concentration (Rattus norvegicus [16]) of 2.6 µg/mL, an MIC (Streptococcus [17]) of 128 µg/mL (≈ 129 µM) and an MIC (Streptococcus [18]) of 128 µg/mL (≈ 129 µM). It also gave an MIC (Streptococcus [19]) of 1 µg/mL (≈ 1.01 µM), an MIC (Streptococcus [20]) of 128 µg/mL (≈ 129 µM) and an MIC (Streptococcus [21]) of 128 µg/mL (≈ 129 µM). The MIC (Streptococcus [22]) was greater than 128 µg/mL, the MIC [23] was greater than 128 µg/mL and the MIC (Staphylococcus aureus [24]) was 1 µg/mL (≈ 1.01 µM). It also gave an MIC (Staphylococcus aureus [25]) of 1 µg/mL (≈ 1.01 µM), an MIC (Staphylococcus aureus [26]) of 2 µg/mL (≈ 2.01 µM) and an MIC (Staphylococcus aureus [27]) of 1 µg/mL (≈ 1.01 µM). It also gave an MIC (Staphylococcus aureus [28]) of 2 µg/mL (≈ 2.01 µM), an ED50 (Streptococcus pyogenes [29]) greater than 6.3 mg/kg and an MIC (Streptococcus pneumoniae) greater than 128 µg/mL. The MIC (Streptococcus sanguinis) was 8 µg/mL (≈ 8.05 µM), the MIC [30] was 1 µg/mL (≈ 1.01 µM) and the MIC [31] was 1 µg/mL (≈ 1.01 µM). For the same molecule, the MIC (Enterococcus faecium) was 128 µg/mL (≈ 129 µM), the MIC (Streptococcus pyogenes [32]) was 2 µg/mL (≈ 2.01 µM) and the MIC (Streptococcus viridans) was greater than 128 µg/mL. For the same molecule, the MIC (Streptococcus [33]) was 128 µg/mL (≈ 129 µM), the MIC (Staphylococcus aureus [34]) was 1 µg/mL (≈ 1.01 µM) and the Concentration (Mus musculus [35]) was 2 µg/mL. It also gave an MIC (Streptococcus [36]) greater than 128 µg/mL.
